Experimental data pooled from the literature.
Each line is one published result; the experiments were not run side by side.
ABL1: Tyrosine-protein kinase ABL1 (ABL1, Homo sapiens, UniProt P00519)
ABL1 F317L non-phosphorylated: Tyrosine-protein kinase ABL1, non-phosphorylated (ABL1, Homo sapiens, UniProt P00519, F317L)
ABL1 T315I: Tyrosine-protein kinase ABL1 (ABL1, Homo sapiens, UniProt P00519, T315I)

Structure (SMILES)	target	read-out	mode	method	tested at	measurement	value
Nc1ncnc2occ(-c3ccc(NC(=O)Nc4cc(C(F)(F)F)ccc4F)cc3)c12	Tyrosine-protein kinase ABL1, phosphorylated (ABL1, Homo sapiens, UniProt P00519)	cell-free assay	inhibitor		20 µM	remaining signal	0.1%
C[C@@H]1CCN(C(=O)CC#N)C[C@@H]1N(C)c1ncnc2[nH]ccc12	ABL1	cell-free assay	inhibitor		0.5 µM	remaining signal	101%
Cc1cc(NC(=O)c2cccc3cc(-c4cccc5[nH]nc(N)c45)ccc23)ccc1F	Tyrosine-protein kinase ABL1 (ABL1, Homo sapiens, UniProt P00519, M351T)	enzyme activity	inhibitor		0.1 µM	activity vs control	89%
Cc1ccc(C(=O)NCc2ccsc2)cc1C#Cc1cn(C(C)C)c2ncnc(N)c12	ABL1	enzyme activity	inhibitor		1 µM	activity vs control	1%
CCOC(=O)c1c(C)[nH]c(/C=C2\C(=O)Nc3ccccc32)c1C	ABL1	cell-free assay			0.5 µM	remaining signal	95.4%
O=C(NC[C@@H]1[C@H]2CN(C(=O)OCc3cc(C(F)(F)F)cc(C(F)(F)F)c3)C[C@@H]12)c1ccc2[nH]nnc2c1	ABL1 F317L non-phosphorylated	cell-free assay		competition with immobilised ligand	1 µM	remaining binding	91%
COc1cc(-c2cc(-c3ccc(N4CCNCC4)cc3)cnc2N)cc(OC)c1OC	ABL1 T315I	enzyme activity	inhibitor		0.1 µM	inhibition	13%
c1nc2c(Nc3ccc4c(c3)OCCO4)nc(Nc3ccc4c(c3)OCCO4)nc2[nH]1	Tyrosine-protein kinase ABL1, non-phosphorylated (ABL1, Homo sapiens, UniProt P00519)	enzyme activity	inhibitor		10 µM	activity vs control	2.1%
COc1cc2ncnc(Nc3ccc(Oc4ccccc4)c(C)c3C)c2cc1OC	Tyrosine-protein kinase ABL1 (ABL1, Homo sapiens, UniProt P00519, E255K)	enzyme activity	inhibitor		1 µM	inhibition	5%
CCCOc1ccc([C@H]2[C@H](C(=O)O)[C@@H](c3ccc4c(c3)OCO4)CN2CC(=O)Nc2c(CC)cccc2CC)cc1	Tyrosine-protein kinase ABL1, phosphorylated (ABL1, Homo sapiens, UniProt P00519, Q252H)	cell-free assay		competition with immobilised ligand	1 µM	remaining binding	86%
COc1cc2ncnc(Nc3ccc(Oc4ccccc4)cc3C)c2cc1OC	ABL1	enzyme activity	inhibitor		1 µM	inhibition	13%
COc1ccc2c(c1)O[C@H](c1ccc(OC)c(OC)c1)C[C@@H]2NC(=O)C1(c2ccc3c(c2)OC(F)(F)O3)CC1	Tyrosine-protein kinase ABL1, phosphorylated (ABL1, Homo sapiens, UniProt P00519, M351T)	cell-free assay		competition with immobilised ligand	1 µM	remaining binding	88%
CC(C)c1ccc(NC(=O)c2cccs2)c(-c2nc3ccccc3[nH]c2=O)c1	ABL1	enzyme activity	inhibitor		1 µM	activity vs control	115%
O=C1NC(=O)c2cc(Nc3ccc(F)cc3)c(Nc3ccc(F)cc3)cc21	ABL1	cell-free assay			0.5 µM	remaining signal	95.7%
COc1cc2nccc(Oc3ccc(NC(=O)Nc4ccc(F)cc4F)c(F)c3)c2cc1OC	ABL1	thermal stability		DSF	10 µM	ΔTm	> 10 °C
O=C(NS(=O)(=O)c1ccc(NCC2CCOCC2)c([N+](=O)[O-])c1)c1ccc(N2CCN(Cc3ccc(C(F)(F)F)cc3-c3ccc(Cl)cc3)CC2)cc1Oc1cnc2[nH]ccc2c1	ABL1 F317L non-phosphorylated	cell-free assay		competition with immobilised ligand	1 µM	remaining binding	91%
Cc1ccc(NC(=O)c2ccc(C)c(C(F)(F)F)c2)cc1C#Cc1nn(C2CCC(O)CC2)c2ncnc(N)c12 (centres unmarked)	ABL1	cell-free assay			10 µM	remaining signal	-3%
COc1cc2c(N3CCN(C(=O)Nc4ccc(OC(C)C)cc4)CC3)ncnc2cc1OCCCN1CCCCC1	ABL1	cell-free assay			0.5 µM	remaining signal	104%
N#Cc1ccc(Nc2ccc3[nH]c(=O)[nH]c3c2)c(Cl)c1	Tyrosine-protein kinase ABL1, phosphorylated (ABL1, Homo sapiens, UniProt P00519, H396P)	cell-free assay		competition with immobilised ligand	1 µM	remaining binding	95%
CNc1cccc2cc(C(=O)Nc3ccc(C(=O)O)cc3)c(=O)[nH]c12	ABL1 T315I	enzyme activity	inhibitor		10 µM	inhibition	1.3%
CNCc1ccccc1-c1csc([C@H](C)Nc2nc(C)nc3cc(OC)c(OC)cc23)c1	ABL1 F317L non-phosphorylated	cell-free assay		competition with immobilised ligand	1 µM	remaining binding	97%
Cc1cnc(NC2CCOCC2)nc1-n1cnc(C(=O)NC(CN)c2cc(F)cc(Cl)c2)c1 (centres unmarked)	ABL1 T315I	enzyme activity	inhibitor	radiometric	1 µM	remaining activity	115%
Cc1noc([C@H]2C[C@@H](c3ccc(C(F)(F)F)cc3)CN(C(=O)N3CCS(=O)(=O)C3)C2)n1	Tyrosine-protein kinase ABL1, phosphorylated (ABL1, Homo sapiens, UniProt P00519, E255K)	binding		competition with immobilised ligand	1 µM	remaining binding	100%
CCCOc1ccc(OC)c(F)c1C(=O)c1ccc(C(=O)N[C@@H]2CNC[C@H]2NC(=O)c2ccc3[nH]ncc3c2)cc1	Tyrosine-protein kinase ABL1 (ABL1, Homo sapiens, UniProt P00519, H396P)	enzyme activity	inhibitor		10 µM	remaining activity	107%
CO[C@@H](C)c1c(Nc2ccc([C@H](N(C)C(=O)C3CCS(=O)(=O)CC3)C(F)(F)F)cc2)cnc2cc(Cl)nn12	Tyrosine-protein kinase ABL1, phosphorylated (ABL1, Homo sapiens, UniProt P00519, T315I)	cell-free assay		competition with immobilised ligand	1 µM	remaining binding	87%
COc1cc(/C=C/C(=O)CC(=O)/C=C/c2ccc(O)c(OC)c2)ccc1O	ABL1	enzyme activity	inhibitor		1 µM	activity vs control	82%
